# Measured values published in PMC7699451 (Drug Design, Development and Therapy, 2020).
# Read-outs that look alike come from different tables or passages of the source.
# Tests used:
# [1] = Plasma pharmacokinetics at steady-state, LC-MS/MS, noncompartmental analysis; type: in vivo, human; settings: for CLss/F / Ctrough,ss / MR, metabolic ratio (AUCτ,ss of metabolite/AUCτ,ss of parent) / AUCτ,ss / Cmax,ss: mean ± SD, N = 34
# Outline: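 Oral DPP-4 inhibitor 5 mg once daily, alone for 7 days or with sulfonylurea 4 mg. Plasma was sampled pre-dose and at 1, 2, 3, 4, 5, 6, 8 and 12 h at steady state, spun at 1900 g (4°C, 10 min) and frozen below −70°C. LC-MS/MS was linear over 0.1–60 μg/L. Noncompartmental analysis: Cmax,ss observed; AUCτ,ss and CLss by the linear-log trapezoidal method.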
# [2] = Urinary excretion of evogliptin at steady-state; type: in vivo, human; settings: for CL renal: human, urine and plasma, oral
# Outline: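 At steady state of oral DPP-4 inhibitor 5 mg once daily, urine was collected over 0–24 h and frozen below −70°C. Parent drug was measured by LC-MS/MS (linear 5–50,000 μg/L). feτ,ss was the amount excreted unchanged divided by that day's dose. Renal clearance was the amount excreted divided by plasma AUCτ,ss.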
# [3] = system: serum glucose; test: Oral glucose tolerance test, serum glucose; type: in vivo, human; settings: OGTT 75 g glucose, steady-state, mean ± SD, N = 34
# Outline: (§1)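 Healthy Korean men aged 19–45 years (BMI 18–27 kg/m2) in a randomized, open-label, 3-period crossover study. Treatments were oral once daily: DPP-4 inhibitor 5 mg, sulfonylurea 4 mg, or both. After an overnight fast, subjects took 75 g glucose; serum glucose and insulin were sampled at 0, 0.25, 0.5, 1, 1.5, 2 and 3 h, at baseline (day −1) and at steady state. Peaks were read directly; areas used the linear trapezoidal method. Δ values subtracted baseline at each time point.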
# [4] = system: serum insulin; test: Oral glucose tolerance test, serum insulin; type: in vivo, human; settings: OGTT 75 g glucose, steady-state; mean ± SD; N = 34
# Outline: as §1
# [5] = Safety and tolerability, adverse events; type: in vivo, human
# Outline: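 Adverse events, physical examinations, vital signs, 12-lead ECG and clinical laboratory tests were monitored throughout the crossover study in dosed healthy men. Investigators assessed whether each adverse event was related to treatment.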
# [6] = cited from earlier work
# [7] = system: CYP enzymes; settings: ref unpublished in-house data; cited from earlier work
# [8] = EVO+GLI: evogliptin 5 mg and glimepiride 4 mg once daily
# [9] = EVO+GLI: evogliptin 5 mg and glimepiride 4 mg once daily, plasma
# [10] = EVO: evogliptin 5 mg once daily
# [11] = EVO: evogliptin 5 mg once daily, plasma
# [12] = GLI: glimepiride 4 mg once daily
# [13] = GLI: glimepiride 4 mg once daily, plasma
Structure (SMILES),"CLss/F [1, 8]","Ctrough,ss [1, 9]","half-life ([1]; human, plasma, oral) [h]","2 h PBG, 2 hour postprandial blood glucose [3]","AUGC, area under the serum glucose-time curve [3] [mg·h/dL]","ΔAUGC, difference in the area under the serum glucose-time curve from baseline [3]","ΔGmax, difference in maximum serum glucose level from baseline [3]","AUEC, area under the serum insulin-time curve [4]","Emax, maximum serum insulin level [4]","ΔAUEC, difference in the area under the serum insulin-time curve from baseline [4]","ΔEmax, difference in maximum serum insulin level from baseline [4]","MR, metabolic ratio (AUCτ,ss of metabolite/AUCτ,ss of parent) [1, 8]","AUCτ,ss [1, 9]","Cmax,ss [1, 9]","MR, metabolic ratio (AUCτ,ss of metabolite/AUCτ,ss of parent) [1, 10]","AUCτ,ss [1, 11]","Cmax,ss [1, 11]",further results
"CC(C)(C)OC[C@@H]1C(=O)NCCN1C(=O)C[C@H](N)Cc1cc(F)c(F)cc1F [Evogliptin, evogliptin]",46.9 ± 8.3 (28.4–62.4) L/h,3.1 ± 0.7 (2.2–5.1) μg/L,23.6 ± 5.9,114.7 ± 17.3 (83–164) mg/dL,334.9,−35.8 ± 39.2 (−137.6–18.5) mg·h/dL,−53.2 ± 32 (−162– −12) mg/dL,91.1 ± 48.6 (31.4–265) μIU·h/mL,53.1 ± 25.2 (16.3–124.2) μIU/mL,−19.2 ± 46.6 (−179.9–36.1) μIU·h/mL,−20.4 ± 35.5 (−142.5–21.7) μIU/mL,–,–,–,–,–,–,"CLss/F [1, 10]: 45.6 ± 7.5 (26.5–56.1) L/h; Ctrough,ss [1, 11]: 3.3 ± 0.7 (2.2–5.6) μg/L; Day on which steady-state was achieved ([1]; evogliptin 5 mg once daily): 4 days; Tmax ([1]; human, plasma, oral): 3.5 h; AUC ([1]; human, plasma, oral, 5 mg): 113 ± 21.6 ng·h/mL; Cmax ([1]; human, plasma, oral, 5 mg): 6.7 ± 1.4 ng/mL; half-life ([1]; human, plasma, oral, 5 mg): 28.4 ± 8.9 h; feτ,ss, fraction excreted unchanged in urine during the dosing interval ([2]; EVO: evogliptin 5 mg once daily, urine 0–24 h, mean ± SD, N = 34): 19.1 ± 7.2 (6.7–43.9) %; CL renal [2]: 148 mL/min; CL renal ([2]; 5 mg): 140 mL/min; Gmax, maximum serum glucose level ([3]; healthy male subjects): 136.7 mg/dL; AUGC, area under the serum glucose-time curve ([3]; listed as EVO): 334.9 ± 31.7 (260–406.5) mg·h/dL; Diarrhea: number of subjects who reported adverse drug reactions (number of ADRs) ([5]; N = 35): 1 (1); Tmax, time to reach maximal plasma concentration ([6]; after oral administration): approximately 5 h; Induction or inhibition of CYP enzymes [7]: did not induce or inhibit CYP enzymes"
"CC(C)(C)OC[C@@H]1C(=O)NCCN1C(=O)C[C@H](N)[C@H](O)c1cc(F)c(F)cc1F [Evogliptin M8, 4(R)-hydroxyevogliptin]",–,–,–,–,–,–,–,–,–,–,–,0.1 ± 0.02 (0.05–0.13),10.4 ± 2.5 (6–17) μg·h/L,0.6 ± 0.2 (0.3–1) μg/L,0.09 ± 0.02 (0.04–0.13),10.3 ± 2.1 (6.8–14.7) μg·h/L,0.6 ± 0.2 (0.4–1.1) μg/L,–
"CCC1=C(C)CN(C(=O)NCCc2ccc(S(=O)(=O)NC(=O)N[C@H]3CC[C@H](C)CC3)cc2)C1=O [Glimepiride, glimepiride]",2.5 ± 0.8 (1.2–4.5) L/h,4.2 ± 6.3 (0–24.7) μg/L,4.2 ± 2,94.7 ± 23.9 (44–140) mg/dL,291.8,−67.5 ± 60 (−179.6–69.4) mg·h/dL,−68.9 ± 25.1 (−129– −22) mg/dL,141.7 ± 65.5 (40.7–318.2) μIU·h/mL,86.4 ± 43.8 (29.7–248.4) μIU/mL,17.9 ± 60.1 (−174.5–157.2) μIU·h/mL,12.9 ± 45.2 (−109.2–122.1) μIU/mL,–,–,–,–,–,–,"CLss/F [1, 12]: 2.7 ± 1 (1.2–5.1) L/h; Ctrough,ss [1, 13]: 8.6 ± 10.9 (0–51.9) μg/L; AUC ([1]; human, plasma, oral, 4 mg): 1670 ± 624 ng·h/mL; Cmax ([1]; human, plasma, oral, 4 mg): 327 ± 98.5 ng/mL; half-life ([1]; human, plasma, oral, 4 mg): 4.7 ± 2.2 h; AUGC, area under the serum glucose-time curve ([3]; listed as GLI): 291.8 ± 48.5 (216.1–429.6) mg·h/dL; Number of AEs considered related to the investigational products ([5]; 35 subjects in safety assessment): five; Cold sweat: number of subjects who reported adverse drug reactions (number of ADRs) ([5]; N = 35): 1 (1); Dizziness: number of subjects who reported adverse drug reactions (number of ADRs) ([5]; N = 35): 1 (1); Hypoglycemia: number of subjects who reported adverse drug reactions (number of ADRs) ([5]; N = 35): 1 (1); Increased blood bilirubin: number of subjects who reported adverse drug reactions (number of ADRs) ([5]; N = 35): 1 (1); Nausea: number of subjects who reported adverse drug reactions (number of ADRs) ([5]; N = 35): 1 (1); Tmax ([6]; after oral administration): ≤ 3 h; half-life [6]: 1.2 to 1.5 h"
"CC(C)(C)OC[C@@H]1C(=O)NCCN1C(=O)C[C@H](N)[C@@H](O)c1cc(F)c(F)cc1F [Evogliptin M7, 4(S)-hydroxyevogliptin]",–,–,–,–,–,–,–,–,–,–,–,0.09 ± 0.02 (0.04–0.13),10.1 ± 2.8 (5.5–17) μg·h/L,0.7 ± 0.2 (0.4–1.0) μg/L,0.09 ± 0.02 (0.03–0.12),9.8 ± 2.4 (6.3–14.6) μg·h/L,0.7 ± 0.2 (0.4–1.2) μg/L,–
"CCC1=C(C)CN(C(=O)NCCc2ccc(S(=O)(=O)NC(=O)NC3CCC(CO)CC3)cc2)C1=O (stereo not drawn) [Glimepiride M1, hydroxyglimepiride]",–,–,–,–,–,–,–,–,–,–,–,0.39 ± 0.1 (0.19–0.62),652.6 ± 197.7 (387–1331.4) μg·h/L,84.2 ± 19 (55.8–137) μg/L,–,–,–,"MR, metabolic ratio (AUCτ,ss of metabolite/AUCτ,ss of parent) [1, 12]: 0.4 ± 0.11 (0.2–0.63); AUCτ,ss [1, 13]: 611.9 ± 180.7 (309.4–1179.5) μg·h/L; Cmax,ss [1, 13]: 81.3 ± 20.6 (47.7–135.3) μg/L"
